These results are taken from ChEMBL document CHEMBL4138297, “N-Leucinyl Benzenesulfonamides as Structurally Simplified Leucyl-tRNA Synthetase Inhibitors” (ACS Med Chem Lett, 2018).

In brackets after ≈: the same amount, converted by molar mass. Activity calls are given as the source filed them. Where only a bound is given, the exact number is not on record here.

The target in assay [1] is T1, Leucine--tRNA ligase, cytoplasmic (Homo sapiens, UniProt Q9P2J5). Nature of the assay: Inhibition of human LeuRS assessed as reduction in ATP consumption.
T1 sequence (Q9P2J5 whole entry): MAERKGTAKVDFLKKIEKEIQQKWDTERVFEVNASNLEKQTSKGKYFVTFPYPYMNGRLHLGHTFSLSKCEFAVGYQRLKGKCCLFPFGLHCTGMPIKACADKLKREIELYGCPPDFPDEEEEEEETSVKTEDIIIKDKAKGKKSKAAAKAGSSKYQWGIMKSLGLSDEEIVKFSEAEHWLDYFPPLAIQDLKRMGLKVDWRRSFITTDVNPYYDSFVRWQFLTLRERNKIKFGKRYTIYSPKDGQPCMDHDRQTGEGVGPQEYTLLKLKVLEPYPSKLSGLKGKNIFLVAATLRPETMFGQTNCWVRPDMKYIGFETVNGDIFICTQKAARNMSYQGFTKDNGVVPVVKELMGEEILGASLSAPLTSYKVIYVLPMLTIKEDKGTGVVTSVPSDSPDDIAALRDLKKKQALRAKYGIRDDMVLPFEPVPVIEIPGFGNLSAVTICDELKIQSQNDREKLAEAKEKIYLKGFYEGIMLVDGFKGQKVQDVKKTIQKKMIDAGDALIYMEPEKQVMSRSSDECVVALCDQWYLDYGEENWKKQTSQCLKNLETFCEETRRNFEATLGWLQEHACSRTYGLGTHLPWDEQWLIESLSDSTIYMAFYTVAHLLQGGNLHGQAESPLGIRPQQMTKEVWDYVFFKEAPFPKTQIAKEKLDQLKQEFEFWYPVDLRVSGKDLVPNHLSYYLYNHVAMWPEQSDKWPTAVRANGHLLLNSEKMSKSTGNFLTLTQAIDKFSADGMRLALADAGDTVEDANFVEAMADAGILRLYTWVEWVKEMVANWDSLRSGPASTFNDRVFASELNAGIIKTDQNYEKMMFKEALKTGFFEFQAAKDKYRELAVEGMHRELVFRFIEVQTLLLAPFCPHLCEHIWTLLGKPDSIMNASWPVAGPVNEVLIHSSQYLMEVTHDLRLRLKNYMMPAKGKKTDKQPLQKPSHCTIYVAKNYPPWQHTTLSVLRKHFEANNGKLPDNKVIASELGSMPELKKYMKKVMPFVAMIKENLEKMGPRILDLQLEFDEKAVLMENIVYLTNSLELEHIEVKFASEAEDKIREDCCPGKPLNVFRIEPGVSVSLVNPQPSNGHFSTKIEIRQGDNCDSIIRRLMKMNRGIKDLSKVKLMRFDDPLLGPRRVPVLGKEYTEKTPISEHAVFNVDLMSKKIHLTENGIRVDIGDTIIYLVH
The target in assay [2] is T2, Leucine--tRNA ligase (Staphylococcus aureus (strain NCTC 8325), UniProt Q2FXH2).
T2 sequence (Q2FXH2 whole entry): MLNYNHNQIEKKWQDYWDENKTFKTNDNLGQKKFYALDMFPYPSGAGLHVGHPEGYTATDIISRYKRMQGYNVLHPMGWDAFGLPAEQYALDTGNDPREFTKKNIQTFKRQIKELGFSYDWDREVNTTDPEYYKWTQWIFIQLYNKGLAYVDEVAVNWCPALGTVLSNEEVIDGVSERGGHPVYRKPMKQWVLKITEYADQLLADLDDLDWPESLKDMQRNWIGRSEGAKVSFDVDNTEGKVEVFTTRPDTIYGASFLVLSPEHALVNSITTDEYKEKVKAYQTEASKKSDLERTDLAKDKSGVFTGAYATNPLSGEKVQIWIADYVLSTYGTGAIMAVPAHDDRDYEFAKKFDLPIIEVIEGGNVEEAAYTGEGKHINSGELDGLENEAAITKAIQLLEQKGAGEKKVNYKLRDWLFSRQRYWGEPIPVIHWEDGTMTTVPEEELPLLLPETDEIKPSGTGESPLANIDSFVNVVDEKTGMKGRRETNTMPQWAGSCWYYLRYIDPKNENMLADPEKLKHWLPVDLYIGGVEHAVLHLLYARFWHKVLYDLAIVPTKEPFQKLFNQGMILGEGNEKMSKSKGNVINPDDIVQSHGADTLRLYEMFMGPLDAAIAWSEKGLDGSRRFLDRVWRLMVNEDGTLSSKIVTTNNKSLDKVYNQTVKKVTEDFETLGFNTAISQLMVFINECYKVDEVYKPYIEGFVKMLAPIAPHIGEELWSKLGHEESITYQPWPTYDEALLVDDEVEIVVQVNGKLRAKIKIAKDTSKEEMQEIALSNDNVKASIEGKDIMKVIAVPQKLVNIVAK
Nature of the assay: Inhibition of Staphylococcus aureus LeuRS expressed in Escherichia coli M15 cells assessed as reduction in ATP consumption.

The target in assay [3] is T3, Leucine--tRNA ligase (Escherichia coli (strain K12), UniProt P07813). Nature of the assay: Inhibition of Escherichia coli LeuRS expressed in Escherichia coli M15 cells assessed as reduction in ATP consumption.
T3 sequence (P07813 whole entry): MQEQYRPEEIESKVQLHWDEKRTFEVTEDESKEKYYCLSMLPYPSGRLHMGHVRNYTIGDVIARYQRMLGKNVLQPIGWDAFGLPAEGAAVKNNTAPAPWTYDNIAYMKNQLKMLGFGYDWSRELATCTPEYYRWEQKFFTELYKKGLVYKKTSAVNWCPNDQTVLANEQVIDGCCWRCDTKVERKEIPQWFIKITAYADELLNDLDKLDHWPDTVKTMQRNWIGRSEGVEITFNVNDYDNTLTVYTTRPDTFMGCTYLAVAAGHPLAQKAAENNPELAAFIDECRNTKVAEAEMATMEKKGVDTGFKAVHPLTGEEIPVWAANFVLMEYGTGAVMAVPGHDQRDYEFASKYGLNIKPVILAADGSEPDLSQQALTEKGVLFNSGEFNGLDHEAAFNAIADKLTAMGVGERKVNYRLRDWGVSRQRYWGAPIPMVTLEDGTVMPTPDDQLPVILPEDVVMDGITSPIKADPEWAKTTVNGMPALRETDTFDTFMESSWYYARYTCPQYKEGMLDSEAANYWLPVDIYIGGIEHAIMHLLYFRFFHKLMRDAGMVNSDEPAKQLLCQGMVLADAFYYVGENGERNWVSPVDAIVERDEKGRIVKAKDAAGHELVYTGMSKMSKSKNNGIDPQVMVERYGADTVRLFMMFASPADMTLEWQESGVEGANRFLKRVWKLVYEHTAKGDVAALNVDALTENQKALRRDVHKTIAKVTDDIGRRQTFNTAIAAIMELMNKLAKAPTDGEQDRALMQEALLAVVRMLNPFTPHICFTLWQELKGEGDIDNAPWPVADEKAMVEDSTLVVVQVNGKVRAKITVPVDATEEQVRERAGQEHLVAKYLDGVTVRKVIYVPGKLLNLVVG
The target of assay [4] is T3, Leucine--tRNA ligase. Briefly: Displacement of IK-698 from Escherichia coli LeuRS by isothermal titration calorimetric calorimetry. A general note: Isothermal titration calorimetry measures the heat released or taken up as one component is titrated into another.
The target in assay [5] is T1, Leucine--tRNA ligase, cytoplasmic. Nature of the assay: Inhibition of human cytoplasmic LeuRS assessed as reduction in protein synthesis measured after 10 mins in presence of [3H]Leu by scintillation counting method.
Assay [6] has as its target T4, Leucyl-tRNA synthetase, putative (Trypanosoma brucei brucei (strain 927/4 GUTat10.1), UniProt Q386D9).
T4 sequence (Q386D9 whole entry): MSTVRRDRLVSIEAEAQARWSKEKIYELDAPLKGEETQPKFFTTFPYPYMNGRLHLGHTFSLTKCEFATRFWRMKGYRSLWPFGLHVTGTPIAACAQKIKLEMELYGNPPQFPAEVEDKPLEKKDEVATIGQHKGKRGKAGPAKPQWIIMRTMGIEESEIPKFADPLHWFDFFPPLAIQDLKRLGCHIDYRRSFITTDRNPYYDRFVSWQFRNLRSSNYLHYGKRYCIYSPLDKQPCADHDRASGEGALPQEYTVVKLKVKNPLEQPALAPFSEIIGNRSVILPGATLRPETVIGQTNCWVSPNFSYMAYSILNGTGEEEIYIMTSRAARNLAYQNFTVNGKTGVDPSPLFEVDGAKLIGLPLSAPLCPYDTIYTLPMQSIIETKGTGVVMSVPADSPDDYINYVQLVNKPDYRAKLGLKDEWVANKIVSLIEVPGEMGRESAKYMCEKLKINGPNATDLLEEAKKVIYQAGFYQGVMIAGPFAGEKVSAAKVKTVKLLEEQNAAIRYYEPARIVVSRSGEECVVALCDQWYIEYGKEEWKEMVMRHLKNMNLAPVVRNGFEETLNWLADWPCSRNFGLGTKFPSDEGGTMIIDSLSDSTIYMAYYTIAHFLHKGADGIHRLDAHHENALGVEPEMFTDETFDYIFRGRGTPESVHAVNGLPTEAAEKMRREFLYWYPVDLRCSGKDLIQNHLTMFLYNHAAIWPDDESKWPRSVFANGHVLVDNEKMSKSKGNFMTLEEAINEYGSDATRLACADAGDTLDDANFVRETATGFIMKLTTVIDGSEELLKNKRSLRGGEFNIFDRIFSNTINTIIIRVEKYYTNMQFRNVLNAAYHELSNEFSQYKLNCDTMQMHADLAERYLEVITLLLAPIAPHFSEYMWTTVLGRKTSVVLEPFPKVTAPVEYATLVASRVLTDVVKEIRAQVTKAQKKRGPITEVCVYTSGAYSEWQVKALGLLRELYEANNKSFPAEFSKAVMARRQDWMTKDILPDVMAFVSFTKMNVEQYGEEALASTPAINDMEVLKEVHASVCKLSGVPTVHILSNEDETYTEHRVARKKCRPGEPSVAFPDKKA
Briefly: Inhibition of Trypanosoma brucei LeuRS assessed as reduction in protein synthesis pretreated for 20 mins in presence of [14C]Leu followed by ATP addition measured after 15 mins by scintillation counting method.

The test system of assay [7] is Escherichia coli. Nature of the assay: Antibacterial activity against Escherichia coli BW25113 harboring AcrA deletion mutant after 18 hrs by broth microdilution method. It is filed as functional, organism-based. The method, boiled down: (§1)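 MIC (ug/mL) against single-gene deletion derivatives of the standard laboratory E. coli strain BW25113 lacking multidrug efflux components (ΔacrA, ΔacrB, ΔtolC). The parent BW25113 strain was tested alongside.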
For orientation: Dilution methods test growth across graded concentrations, often in twofold steps.

For assay [8], the system named is Escherichia coli. Nature of the assay: Antibacterial activity against Escherichia coli BW25113 harboring AcrB deletion mutant after 18 hrs by broth microdilution method. It is filed as functional, organism-based. The method, boiled down:
as §1

Assay [9] relates to Escherichia coli. Briefly: Antibacterial activity against Escherichia coli BW25113 harboring tolC deletion mutant after 18 hrs by broth microdilution method. In kind it is functional, organism-based. The method, boiled down:
as §1

Another assay deals with Staphylococcus aureus. Briefly: Antibacterial activity against Staphylococcus aureus JE2 after 18 hrs by broth microdilution method. It is filed as functional. As to conditions: JE2, 18 h.
The next assay concerns Acinetobacter baumannii. Nature of the assay: Antibacterial activity against Acinetobacter spp ATCC 19606 after 18 hrs by broth microdilution method. It is filed as functional. The settings on record: ATCC 19606 = CIP 70.34 = JCM 6841, 18 h.
The next assay deals with Pseudomonas aeruginosa. Nature of the assay: Antibacterial activity against Pseudomonas aeruginosa PAO1 after 18 hrs by broth microdilution method. It is filed as functional. The settings on record: PAO1, 18 h.
The next assay deals with Klebsiella pneumoniae. Briefly: Antibacterial activity against Klebsiella pneumoniae clinical isolate after 18 hrs by broth microdilution method. In kind it is functional.
The test system of the next assay is Enterobacter cloacae. Nature of the assay: Antibacterial activity against Enterobacter cloacae clinical isolate after 18 hrs by broth microdilution method. It is filed as functional.
Assay [10] relates to Escherichia coli. Briefly: Antibacterial activity against Escherichia coli ATCC 25922 after 18 hrs by broth microdilution method. As to conditions: ATCC 25922, 18 h. It is filed as functional.
Assay [11] relates to Escherichia coli. Briefly: Antibacterial activity against Escherichia coli BW25113 after 18 hrs by broth microdilution method. It is filed as functional. The settings on record: BW25113, 18 h. The method, boiled down: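 Standard laboratory E. coli strain BW25113, wild type for efflux; MIC recorded in ug/mL. The same susceptibility testing was also run on BW25113 derivatives deleted for the multidrug efflux components tolC, acrA or acrB.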

Assay [12] has as its target T3, Leucine--tRNA ligase. Briefly: Binding affinity to Escherichia coli LeuRS by isothermal titration calorimetric calorimetry.

Turning to `CC(C)C[C@H](N)C(=O)NS(=O)(=O)c1cccc(-c2ccnc(N)c2)c1`, the IC50 in [1] is 490 nM; on Leucine--tRNA ligase [2] it was 650 nM; at Leucine--tRNA ligase [3], 14 nM. Further, at Leucine--tRNA ligase [4], the Kd stood at 12.8 nM.

In the case of `CC(C)C[C@H](N)C(=O)NS(=O)(=O)c1cccc(-c2cccc(N)n2)c1`, the IC50 in assay [1] turned out to be 850 nM; at Leucine--tRNA ligase [2] it was 1700 nM; at Leucine--tRNA ligase [3], 23 nM. The Kd on Leucine--tRNA ligase [4] amounted to 13.9 nM.

With `CC(C)C[C@H](N)C(=O)NS(=O)(=O)c1cccc(NC(=S)NC(=O)COc2ccc(Br)cc2Cl)c1`, the IC50 stood at 4500 nM in assay [5] and 1100 nM in assay [6].

Regarding `CC(C)C[C@H](N)C(=O)NS(=O)(=O)c1ccc2ccccc2c1`, in assay [1], the 50% inhibitory concentration (IC50) came to 220 nM. For the same compound, on Leucine--tRNA ligase [4], binding was put at a Kd of 64 nM.

For the compound `Cc1cc(-c2cccc(S(=O)(=O)NC(=O)[C@@H](N)CC(C)C)c2)nc(N)n1`, the result with Escherichia coli [7], in the assay with Escherichia coli [8] and in the assay with Escherichia coli [9] was Active. Further, the half-inhibitory concentration (IC50) was 160 nM in [1], 4400 nM on Leucine--tRNA ligase [2] and 41 nM at Leucine--tRNA ligase [3]. Also, the dissociation constant Kd on Leucine--tRNA ligase [4] is 10 nM.

As to `CC(C)C[C@H](N)C(=O)NS(=O)(=O)c1cccc(-c2cc(-c3ccccc3)nc(N)n2)c1`, the IC50 stood at 33 nM in assay [1], 3600 nM on Leucine--tRNA ligase [2] and 224 nM at Leucine--tRNA ligase [3]. Further, on Leucine--tRNA ligase [4], the affinity, expressed as Kd, was 56 nM.

As to `Cc1cc(-c2cccc(S(=O)(=O)NC(=O)[C@@H](N)CC(C)C)c2)ncn1`, the 50% inhibitory concentration (IC50) in assay [1] turned out to be 2000 nM; on Leucine--tRNA ligase [2] it was 2700 nM; at Leucine--tRNA ligase [3] it was 47 nM. In addition, on Leucine--tRNA ligase [4], the Kd was determined as 22 nM.

As for `CC(C)C[C@H](N)C(=O)NS(=O)(=O)c1ccccc1`, the MIC is > 256 µg/mL against Staphylococcus aureus; 64 µg/mL (≈ 237 µM) in the assay on Acinetobacter baumannii; 64 µg/mL (≈ 237 µM) in the assay on Pseudomonas aeruginosa; 64 µg/mL (≈ 237 µM) in the assay with Klebsiella pneumoniae; 128 µg/mL (≈ 473 µM) against Enterobacter cloacae; 8 µg/mL (≈ 29.6 µM) with Escherichia coli [10]. The minimal inhibitory concentration (MIC) with Escherichia coli [11] is > 128 µg/mL. Further, the IC50 in [1] is 1100 nM. For the same compound, the outcome in the assay with Escherichia coli [9] was Active. Moreover, the affinity on Leucine--tRNA ligase [12], expressed as Kd, was 92.9 nM.

Turning to `CC(C)C[C@H](N)C(=O)NS(=O)(=O)c1cccc(-c2ccnc(N)n2)c1`, the figures for the IC50 (in assay [1]; on Leucine--tRNA ligase [2]) were 3900 nM and 9200 nM, respectively. For the same compound, at Leucine--tRNA ligase [4], the dissociation constant Kd stood at 14.5 nM.

For `CC(C)C[C@H](N)C(=O)NS(=O)(=O)c1cccc(-c2ccccc2)c1`, the IC50 in assay [1] was 3400 nM; at Leucine--tRNA ligase [2] it was 640 nM. Besides, on Leucine--tRNA ligase [4], the Kd worked out at 10.2 nM.

As for `CC(C)C[C@H](N)C(=O)NS(=O)(=O)c1cccc(-c2ccncc2)c1`, the figures for the IC50 (in assay [1]; on Leucine--tRNA ligase [2]) were 1200 nM and 920 nM, respectively. On Leucine--tRNA ligase [4], this compound gave a dissociation constant Kd of 10.9 nM.

In general, IC50 refers to the concentration needed to halve the response being measured. Usually Kd stands for the constant that tells how readily two partners part at equilibrium. A low value points to higher affinity. Broadly, the MIC is the smallest concentration in the dilution series that meets the test's criterion for growth inhibition. A high value points to a need for much substance.
